Assay results as given in the EternaBench riboswitch data.

Tested on: MS2 coat protein
Assay: apparent Kd, MS2 coat protein; higher = weaker binding; RNA-MaP array; FMN 200 µM where present
Summary of the method: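 The apparent Kd comes from binding curves fitted cluster by cluster, filtered, and summarised as a median. Those curves followed SNAP-549-labelled MS2 coat protein from 0.7 or 1.5 nM, doubling to 3 µM, on Illumina sequencing-chip clusters where stalled E. coli RNA polymerase had transcribed the designs, without and then with constant ligand. The buffer was 100 mM Tris-HCl pH 7.5, 80 mM KCl, 4 mM MgCl2, BSA, DTT, yeast tRNA and Tween-20, and green signal was normalised to red-channel RNA signal and control-cluster median Fmax.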

[1] = designed as: OFF switch for flavin mononucleotide, no ligand
[2] = ligand present: flavin mononucleotide, designed as: OFF switch for flavin mononucleotide
[3] = designed as: ON switch for flavin mononucleotide, no ligand
[4] = ligand present: flavin mononucleotide, designed as: ON switch for flavin mononucleotide

Sequence	apparent Kd [1] [nM]	apparent Kd [2] [nM]	apparent Kd [3] [nM]	apparent Kd [4] [nM]
CCUGCCAGGACAGGAUAUCUGAGCUGGGACAUGUCUUUUAAGGACAUGAGGAUCACCCAUGUUCAAGAGAAGGGUCAAGGGCGU	401	210	–	–
AUACGUGAGAAGGAUAUCACUCGCCAGAGGCGAUGAGAAGGUUUCACAUGAGGAUCACCCAUGUGCUCUUCUAG	32	75.1	–	–
CCUGUGUGAGGAUAUGGUGUUGGCAAAAAGGAAUAGCUCCUCCAGAAGGCACAUGAGGAUCACCCAUGUCGUGG	15.2	36	–	–
UGUUACUAGUAAGGAUAUACUAGCGAUAAGCUAGUAGAAGGUACAGUCUUUUGUAUAUCAUGUUUACAUGAGGAUCACCCAUGU	–	–	9.09	7.49
UAUAUAUAGGCAGGAUAUACAUGAAUAUAUAUAAUAUAAUAUGAUGUAACAUGAGGAUCACCCAUGUAGAAGGGCCAAUAUAUA	32.6	64.9	–	–
GGUGCGUUUGUGAGGAUAUGCUGGUCCUUGGUUCGGCAGAAGGCACAUGAGGAUCACCCAUGUGGUGUCGUACC	16.7	48.8	–	–
UUUUUGUCAGGAUAUGAUUAGAUCUACUUUUGUAGAUCUAAUCAGAAGGGACAUGAGGAUCACCCAUGUAGUUU	37.2	152	–	–
CCCAUGUUAGGAUAUAUGGAAGGGCGCACGUGCACCCUAAGGUAGAAGGGACAUGAGGAUCACCCAUGUAAUAA	152	228	–	–
UUUUAACAUGAGGAUCACCCAUGUGAGGAUAUCGAAAUUUAUAUUAAUAUUAAUAUAUCGAGAAGGCACAUUUU	79.8	104	–	–
AAAGACAGACAUGAGGAUCACCCAUGUUACGAAGAUACUGGGAGAAGGGCGAUUGCAAAGCAAUCGCAGGAUAUUCGUAUUGUC	–	–	25.8	13.2
GUCAGCUCGUGAGGAUAUACAUGUGCUGGAAACAGCAUUAUAUUUUUCACAUGAGGAUCACCCAUGUAGAAGGCACGAGCUGAU	16.3	27	–	–
GUGGUGGGUUGAGGAUAUUGGUUGUCGUUGUCCCACAUGAGGAUCACCCAUGUGGGUUGUGGUUUUGAGAAGGUUGGUUGCUGG	–	–	18.1	15.9
GGAUGAGCGAUAGGAUAUGCUGGGAUUGAAUGGGUAGAAGGAUUUCUAGUGGGAAAGACAUGAGGAUCACCCAUGUCGCGGACC	–	–	30.3	29.4
GCCAUCACAUGAGGAUAUGCUCGGGUUUCCCGAGCAGAAGGCAUGUCAUAGGACAUGAGGAUCACCCAUGUAGUUAAGAUGGCA	–	–	507	17.1
GGUCGUCACAUUUACAUGAGGAUCACCCAUGUCGAAAGACAUGAGGAUAUGCAUCCUAAUUGGAUGCAGAAGGCAUGGACGACC	–	–	445	249
AAAAAGCGAGGAUAUACAUGAGGAUCACCCAUGUAAAAAAAAAGAGAUGAAACAUCAUGUAGAAGGCGCAAAAA	211	134	–	–
AUAUUUAUUUAGAAGGACAUGAGGAUCACCCAUGUCGCUGGGCGCGGGAAACCGUGCCCGGCCAUGUAGGAUAUAGGUAGAUAU	14.2	12.2	–	–
UGAUAGGACAGAGGAUAUACCGAUAGGAUCUACUAUCGAACAAUCCUCACAUGAGGAUCACCCAUGUAGAAGGCUGUCCUAUCU	25.2	284	–	–
AAGAAACAUGAGGAUCACCCAUGUGAGGAUAUGUAAAAGAAAAGAAAAUAAAGAAGAAACAGAAGGCACAAAGG	40.2	64.4	–	–
CCUCCCUGAGGAUAUCCACCCUCAUACAUGAGGAUCACCCAUGUUCAACCCUGGGUUCCCGGAGAAGGCAGCUUCC	260	263	–	–
CCGAUGGUAUACUAGGAUAUGGGCGCCCUUACAUGAGGAUCACCCAUGUUUACACAAAUCCGCGGCCAGAAGGAGUUCAUGGGAG	–	–	184	133
GACCUCCCUGUAAGGAUAUCCGUGCAUCAAAGCAAGGAGAAGGUACAUGAGGAUCACCCAUGUCACCCGCGUUA	14.7	21	–	–
UGGCCAAGAGGAUAUACAUGAGGAUCACCCAUGUCCAUCCUGAUGGAUAGGGCCGAGUGUAGAAGGCUUGGUCC	32.6	18	–	–
UCUCUUCUGUAGAAGGCCCAACUUGUGAAGGCAACGAUGCUAUAGAAGUAGGGAGGAUAUACAUGAGGAUCACCCAUGUAGGAA	9.28	13.4	–	–
AACGCGUCAGGAUAUGCCAUAAAUUACCUAAUACGACCAUAGCAGAAGGGACAUGAGGAUCACCCAUGUAAAUA	36.2	28.8	–	–
ACGCCCUGAGGAUAUCUUAUCCCGUACAUGAGGAUCACCCAUGUUCUCCUCCGGGCUCCGAGAGAAGGCAGGCCCA	26.7	37	–	–
AAGUCUGGACGAGGAUAUCAGUUGUAUCUAGAAUCAACAUGAGGAUCACCCAUGUUGCAAUAGGGUGAGAAGGCGUUUGGGCAA	–	–	81.8	18.1
GGAGCUCCUGACAUGAGGAUCACCCAUGUUCAAUUAUUAAAUCAGGAUAUCGUCUCGAAACGAGACGAGAAGGGAUAUGCUCCU	–	–	5.89	6.2

Sequence	apparent Kd [1] [nM]	apparent Kd [2] [nM]	apparent Kd [3] [nM]	apparent Kd [4] [nM]
CUAGUACAUGAGGAUCACCCAUGUCAGGAUAUUGGAUAUGACAUGGAAAACAUGUUAACAAGAAGGGACUAUAG	245	209	–	–
GUUAGGAAUCUAGCGAACAUGAGGAUCACCCAUGUUAGUGGGAAGGAUAUGGUACAGAAACUGUACCAGAAGGUCUUAUUGUUU	–	–	398	305
UUUUAGUGAGGAUAUGUGGCUUCGAUCGUGAGAUCGAGGCUACAGAAGGCACAUGAGGAUCACCCAUGUUCCUA	16.6	81.7	–	–
AUUCAGUCAGGAUAUCGUUAAUUUAAUUGUUUGUUUUAGUUCGAGAAGGGACAUGAGGAUCACCCAUGUACUUU	20.2	19.3	–	–
GGGUUUGGUGUGAGGAUAUCGGGCCCGAAAGGGUUUGAGAAGGCACAUGAGGAUCACCCAUGUAAGCCGGGCCC	22.8	17.2	–	–
GUAGAGUCAGGAUAUACAAAACCAUCGAUAGAUGGAUCCAUACAUGAGGAUCACCCAUGUAGAAGGGACUCUAC	20.3	21.5	–	–
AGUCAGAGCAGAGGAUAUAUACAUGAGGAUCACCCAUGUGACUGCCUAUGCUCGAAAGAGUAUGUAUAGAAGGCUGCUCUGACA	611	276	–	–
GAAGCACGCAUUAACAUGAGGAUCACCCAUGUCAAAAGACGUGAGGAUAUGGAUCUGAAGAAGAUCCAGAAGGCACCGUGCUAA	–	–	8.41	5.3
GGAUCGUAUGUGAGGAUAUACCACUGGAUACAGUGGUAGAAGGCACAUGAGGAUCACCCAUGUCCUAUCGAUCC	146	196	–	–
GGGUACAUCGGAGGAUAUCAUGUAUAGACAUGAGGAUCACCCAUGUCGUACGAGAGUACGGAGAUUGAGAAGGCCGAUGUACCG	–	–	20.7	17.3
GCGAUUUUGUAGAAGGUACGUUAUAAGACAAUGUAAGGAUAUACUGACAUGAGGAUCACCCAUGUAUAAAUAGUUAACAGUCGC	–	–	8.89	6.68
GGGUACAUCGGAGGAUAUCAUGUAAAUACAUGAGGAUCACCCAUGUCGAUGGAGACAUUGGAGAUUGAGAAGGCCGAUGUACCG	–	–	156	219
GGUCCAACAUGAGGAUAUAGCACCUUAUUGGUGCUAGAAGGCGUGUCGGUAGACAUGAGGAUCACCCAUGUAAUACAUUGGACC	–	–	218	28.5
UUCAGGGAUCAAGGAUAUCUAUAAACAUGCGGACAUGAGGAUCACCCAUGUUGAUUACCCAUGUGGGAGAAGGUGAACAUGAGG	–	–	44.7	20.6
UCAGGCUUCGAGAAGGACAUGAAUCGUAGCAUUGCUACGAUCAAAGAUACAUGAGGAUCACCCAUGUAGGAUAUCGGAGUCUGC	5.75	7.63	–	–
CCGCUGUCAGGAUAUCGUGCAUACAACGAAAGUUCUAUGUGCGAGAAGGGACAUGAGGAUCACCCAUGUUUCCG	16.6	25.8	–	–
AUUUUAAAGGGAGGAUAUACAUGAGGAUCACCCAUGUAAACGUGAGGAUCACCCAUGUAAACAAUGUAGAAGGCCUAUAUCUAU	86	74.1	–	–
AGUUUUGUACAUGAGGAUCACCCAUGUUAAUAUGUGGUAGUCAGAAGGCAUUGAUAGAGUUUUAAUGAGGAUAUGAAUAUUCUG	–	–	31.8	32.3
UCAGGCUUCGAGAAGGACAUGAGGAUCACCCAUGUUAAUUAGAAGCAGCCGUGAGGCUGCAUCAUGUAGGAUAUCGGAGUCUGC	7.16	24.8	–	–
UUGAAUUAUAAGGAUAUGGGAGUCGAUAGACACCCAGAAGGUAUAACAUGAGGAUCACCCAUGUGUCCUAUCUU	22.2	23.4	–	–
UCCUGAUCGAGAGGUAGGAGUGGUAGAAGGCGACCGGUGCCAGAUGACAUGAGGAUCACCCAUGUCGAGGAUAUACCACUGAAU	7.04	12.1	–	–
ACUGACAUGAGGAUCACCCAUGUCUUGAAUAGGUCAAAUUCACAGGAUAUGCGCUAGGACAGGGUGCAGAAGGGUGAUGCAAUG	–	–	45.4	12.1
GUAGCAUACAGAGGAUAUUCAAACGACAAAAGUCGACAUGAGGAUCACCCAUGUGGCGAAAGCCGGGAGAAGGCUGAAUGCUAC	–	–	15	12
AUUUAGAGAGGAUAUAUAUUGUGAAACAUGAGGAUCACCCAUGUAAUAAUAUGGAUGUAAAUAGAAGGCUCAUUUA	38.1	34.9	–	–
CGUAGGAUCCAGAAGGCAUGAAACAUGAGGAUCACCCAUGUCAAAUACAUGAGGAUAUGGAUCCUACGAAAAGUGCGAAAGCAC	–	–	3.95	3.84
AAGUGUCCUAAGGAUAUCGAAGCUAUCGGCUGCCGAGAAGGUAGGACAUGAGGAUCACCCAUGUACCGUGAGCC	68.1	29.8	–	–
UGCCGCAACAACGCGGCGUCACAUGAGGAUCACCCAUGUUCACAGGAUAUGCGAUAGCCAACGAAGCAGAAGGGUGAUUACUUA	–	–	53.7	219
